The values below come from ChEMBL document CHEMBL4765333, “Novel NO-releasing scopoletin derivatives induce cell death via mitochondrial apoptosis pathway and cell cycle arrest” (Eur J Med Chem, 2020).

Holding throughout (assay type): functional
The test system of test [1] is MDA-MB-231. Description: Induction of cell cycle arrest in human MDA-MB-231 cells assessed as accumulation at S phase at 2 uM measured after 24 hrs by propidium iodide staining based flow cytometric method (reference value: 36.25%). (A flow cytometer gives signals particle by particle.)
The subject of test [2] is MDA-MB-231. The experiment in a line: Induction of apoptosis in human MDA-MB-231 cells assessed as late apoptotic cells at 1 uM after 24 hrs by Annexin V/propidium iodide based flow cytometric analysis (reference value: 0.038%). The gist of the method:
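MDA-MB-231 cells (2×10^5/well) attached 24 h, then treated 24 h with 1, 1.5, 2 or 3 µM, DMSO as control. Cells harvested, PBS-washed, resuspended in binding buffer, stained with Annexin V and PI for 30 min at 37°C in the dark, and analysed by flow cytometry for quadrant percentages; three experiments.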

In test [3] the test system is MDA-MB-231. The experiment in a line: Induction of intracellular reactive oxygen species generation in human MDA-MB-231 cells at 1 uM measured after 24 hrs by DCFH-DA staining based flow cytometry analysis relative to control. The gist of the method:
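MDA-MB-231 cells at 2×10^5 cells/well, grown 24 h, exposed 24 h to compound (1, 1.5, 2 µM) or DMSO control. Cells then took up DCFH-DA for 30 min at 37°C in the dark, were PBS-washed, resuspended in serum-free medium and analysed by flow cytometry. Relative DCF level vs control; mean ± SD, n = 3.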

The subject of test [4] is MDA-MB-231. Description: Induction of cell cycle arrest in human MDA-MB-231 cells assessed as accumulation at G0/G1 phase at 2 uM measured after 24 hrs by propidium iodide staining based flow cytometric method (reference value: 45.71%).
Test [5] concerns MDA-MB-231. Description: Induction of cell cycle arrest in human MDA-MB-231 cells assessed as accumulation at G2/M phase at 1.5 uM measured after 24 hrs by propidium iodide staining based flow cytometric method (reference value: 18.55%).

Take `COc1cc2cc(N)c(=O)oc2cc1OCCCOc1no[n+]([O-])c1S(=O)(=O)c1ccccc1`: the Activity in the test on MDA-MB-231 [1] was determined as 20.82%; in the test on MDA-MB-231 [2], 8.17%; in the test on MDA-MB-231 [4] it was 38.05%; with MDA-MB-231 [5], 30.11%. In addition, in the test on MDA-MB-231 [3], the “fold change (FC)” value was determined as 1.31.
